Laboratory results from article PMC9075022 (Research in Pharmaceutical Sciences, 2022).
≈ marks a conversion by molar mass, not a printed value. Like-named read-outs stand apart in the source and are kept apart here.

Legend:
PC12 cells = assay: Cellular uptake by fluorescent microscopy; type: cell-based, rat; conditions: 100 μg/mL, 24 h incubation, 37 °C
Procedure, shortened: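 PC12 cells at 5 × 10^4 cells/well in DMEM with 10% FBS and antibiotics, kept at 37 °C in 5% CO2. Exposed to test compound at 37 °C for 24 h. Washed three times with cold PBS, then 3 min in sterile distilled water. Intrinsic compound fluorescence imaged without staining by fluorescence microscopy (bright field, DAPI, GFP channels), compared with untreated cells.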

PC12 cell line = assay: In vitro antiproliferative MTT assay, PC12; type: cell-based, rat; conditions: 48 h
Procedure, shortened: (§1)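 PC12 (rat pheochromocytoma) or fibroblast cells at 5000/well in DMEM with 10% heat-inactivated FBS, penicillin 100 U/mL and streptomycin 100 μg/mL, grown 24 h. At 80% confluence, test compound or docetaxel/cisplatin controls were added at 1–360 μg/mL for 48 h. MTT (5 mg/mL in PBS pH 7.4) added for 3–4 h; formazan dissolved in DMSO, read at 570 nm. Triplicate; IC50 calculated.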

formation of β-hematin = assay: In vitro β-hematin inhibition assay; type: biochemical; conditions: 200 μg/mL, 60 °C, 24 h; positive if more than 90%
Procedure, shortened: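 Heme detoxification (ITHD) assay. Hemin chloride was dissolved in DMSO and diluted to 60 μg/mL in 1 M acetate buffer pH 4.5. Tween 20 stock was 0.012 g/L; compound was dissolved in DMSO. Hemin, sample and Tween were mixed 9:9:2 in triplicate, final 200 μg/mL. Controls: hemin-free matrix blanks, DMSO negative, chloroquine phosphate positive. Incubated 60 °C, 24 h; mixed and absorbance read at 405 nm.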

fibroblast cell line = assay: In vitro antiproliferative MTT assay, fibroblast; type: cell-based; conditions: 48 h
Procedure, shortened: as §1

P. falciparum = conditions: cited from earlier work

In the case of `Cc1c(OCc2ccccc2)c(=O)ccn1CCCOC(=O)c1ccc(Cl)cc1Cl` [7a, 3-(3-(benzyloxy)-2-methyl-4-oxopyridin-1(4H)-yl) propyl 2,4-dichlorobenzoate], the “cellular uptake (fluorescent emission)” value (PC12 cells) is reported as “cellular uptake potential”, the “IC50 against PC12” value (PC12 cell line) is reported as 37 µg/mL (≈ 82.9 µM) and the “Heme inhibition (%)” value (formation of β-hematin) is reported as 39%. The “IC50 on fibroblast cell line” value (fibroblast cell line) was 44 µg/mL (≈ 98.6 µM).

For `Cc1occc(=O)c1O` [Maltol], the “inhibition of growth of P. falciparum compared to control” value (P. falciparum; 0.01 mM) is listed as “about 15%” and the “inhibition of growth of P. falciparum compared to control” value (P. falciparum; 0.10 mM) is listed as about 50%.

For `Cc1c(OCc2ccccc2)c(=O)ccn1CCCO` [alcoholic precursor, 3-(benzyloxy) -1-(3-hydroxypropyl) -2-methylpyridin-4(1H)-one], the “toxicity against PC12 in words” value (PC12 cell line; 1-360 μg/mL) was “didn’t display remarkable toxicity in defined concentrations”.

In the case of `N.N.[Cl][Pt][Cl]` [cisplatin, reference compound], the “IC50 against PC12” value (PC12 cell line) is reported as 8 µg/mL.
